Data: ChEMBL document CHEMBL5620424, “Design, synthesis and evaluation of novel 2-phenyl-3-(1H-pyrazol-4-yl)pyridine positive allosteric modulators for the M4 mAChR” (Eur J Med Chem, 2023)

These molecules were tested against T1, Muscarinic acetylcholine receptor M4 (Homo sapiens) (UniProt P08173) (assay: Displacement of 3[H]-NMS from human M4 mAChR expressed in Flp-In-CHO cells assessed as binding co-operativity (log alpha) incubated for 6 hrs in presence of ACh by microbeta2 plate reader assay). Conditions: filed as positive allosteric modulator.
T1 sequence (whole entry): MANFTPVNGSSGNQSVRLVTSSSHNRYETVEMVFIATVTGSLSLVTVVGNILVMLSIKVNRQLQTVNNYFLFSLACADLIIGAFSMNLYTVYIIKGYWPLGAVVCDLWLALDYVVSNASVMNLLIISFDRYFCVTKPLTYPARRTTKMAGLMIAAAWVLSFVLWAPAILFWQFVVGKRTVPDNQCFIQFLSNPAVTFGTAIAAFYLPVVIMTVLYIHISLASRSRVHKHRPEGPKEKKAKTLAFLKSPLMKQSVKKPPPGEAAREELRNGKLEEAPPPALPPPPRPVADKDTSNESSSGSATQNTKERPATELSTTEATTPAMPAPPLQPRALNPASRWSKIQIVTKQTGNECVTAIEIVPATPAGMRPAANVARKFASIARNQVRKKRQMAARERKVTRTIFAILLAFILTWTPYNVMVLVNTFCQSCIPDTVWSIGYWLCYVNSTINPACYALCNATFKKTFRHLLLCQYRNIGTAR
Assay type: cell-based
How it was run: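 Intact FlpInCHO-hM4 cells, 20,000/well grown overnight, in HBSS pH 7.4 with [3H]-NMS 0.5 nM, ACh (0.01 μM–10 mM) and modulator (0.1–10 μM), shaken 6 h at room temperature. Washed with ice-cold 0.9% NaCl, then scintillation counting. Nonspecific binding defined with 10 μM atropine. pKB and log α(ACh) from global fit to allosteric ternary complex model, with log α′(NMS) fixed at –3 under strong negative cooperativity. 4–5 experiments in duplicate.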

Row | Compound | log(activity)
1 | Cc1ccc(-c2cnn(CC3CCCC3)c2)c(-c2ccc(N)c([N+](=O)[O-])c2)n1 | 1.87
2 | Cc1ccc(-c2cnn(CC3CCCC3)c2)c(-c2ccc3c(c2)C(=O)N(C)C3)n1 | 2.12
3 | Cc1ccc(-c2cnn(CC3CCCC3)c2)c(-c2ccc(F)c(F)c2)n1 | 2.04
